High-throughput results deposited in PubChem by several laboratories.
FLuc act counter = affects firefly luciferase, flagging false hits in luciferase stimulation screens; ATPlite luciferase biochemical, luminescence, 10 min; 0 = ATP-free wells, 1 = DMSO control; activation factor at 10 µM; 200,000 tested, under 10 active;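 active means luciferase activation factor, scaled between plate controls, of at least 2 with compound at 10 µM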
Target sequence (P08659 whole entry, looked up): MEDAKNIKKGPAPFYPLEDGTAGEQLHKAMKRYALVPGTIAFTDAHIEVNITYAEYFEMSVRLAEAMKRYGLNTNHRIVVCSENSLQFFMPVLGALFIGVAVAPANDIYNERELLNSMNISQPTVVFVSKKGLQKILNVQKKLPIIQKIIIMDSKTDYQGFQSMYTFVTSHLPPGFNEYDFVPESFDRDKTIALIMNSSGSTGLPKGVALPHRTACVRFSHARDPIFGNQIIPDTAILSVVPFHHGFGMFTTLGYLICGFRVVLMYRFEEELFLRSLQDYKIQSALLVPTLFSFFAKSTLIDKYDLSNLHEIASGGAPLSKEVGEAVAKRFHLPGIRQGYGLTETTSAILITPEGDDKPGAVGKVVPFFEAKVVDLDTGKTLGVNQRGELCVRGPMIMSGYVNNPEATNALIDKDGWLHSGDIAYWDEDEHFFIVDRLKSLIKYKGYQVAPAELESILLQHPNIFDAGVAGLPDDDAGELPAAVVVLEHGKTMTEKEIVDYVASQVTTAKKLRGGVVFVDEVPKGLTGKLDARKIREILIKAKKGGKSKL
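Assay system: Luciferase/luciferin detection reagent, cell-free biochemical luciferase assay / Also added: ATP substrate / Schedule: 10 min at ambient temperature / Measured by: luminescence measurement of luciferase light output / Benchmarks: low control with PBS replacing ATP, high control enzyme plus ATP without compound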
FLuc inhib CS = Photinus pyralis luciferase inhibition counter-screen; P08659; AID 1006; inhibition, % at 10 µM; ATPLite firefly luciferase biochemical luminescence, 10 min; hit rate 1.5% among 200,000;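 active means inhibition above about 50% when tested at 10 µM, limit read from the data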
NF-kB expr up = compounds increasing NF-kB expression in human neuronal cells | NF-kB reporter expression; stronger effect = higher value | fold change at 12.5 µM | hit rate 1.6% among 190,000; in the data active means fold change above about 3.3
APP 5'UTR act = APP 5'UTR luciferase reporter activation; hit rate 1% among 190,000; activation, % at 2 µM; AID 1276; SH-SY5Y APP 5'UTR luciferase reporter, luminescence; zero percent = DMSO vehicle wells;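 active means activation above a set limit, based on mean plus 3 SD of controls, cut at about 140% in these data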
STAT1 activator = increases IFN-gamma driven STAT1 reporter signal | NIH 3T3 STAT1-luciferase reporter, luminescence; 100% = IFN-gamma alone, no compound | activation (% of control), % at 5.5 µM | hit rate 2.6% among 200,000 | AID 932;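 active means activation above the screen-wide mean activation plus 3 SD, cut at about 130% in these data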;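 further: raw ratio to IFN-gamma control signal so 100% means no change and 0% no light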
* = called active by the depositor; x = no result given. Compounds with a hit are over-represented: about 4.1% of the library has one in this group of screens.

SMILES	FLuc act counter	FLuc inhib CS	NF-kB expr up	APP 5'UTR act	STAT1 activator
O=C1CCCC(O)=C1N=Nc1cccc(C(=O)O)c1	1	1	1.3	45	90
CCOC(=O)CC(NC(=O)c1cccc2c1C(=O)N(Cc1cccnc1)C2)c1ccc(OCC)c(OC)c1 (stereo not drawn)	1	-4	0.78	11	91
Cc1ccc(/C=C/C(=O)c2ccc(N3CCOCC3)cc2)s1	0.1	94*	3.3	106	135*
CC(=O)Nc1ccc(/C=C2/Sc3ccccc3C2=O)cc1	0.5	46	2	-8	105
COc1cc(/C=C/c2nc3ccccc3s2)cc(OC)c1O	0.9	9	1.1	129	114
Cc1cc(NC(=O)/C=C/c2ccccc2)no1	0.7	32	3.2	73	130*
Cc1ccc(NC(=O)N2CCC(c3ccccc3)C2)cc1C (stereo not drawn)	0.5	49	5.7*	143*	150*
Fc1cccc2sc(Nc3nnc(-c4ccccc4)o3)nc12	0.2	77*	2.5	56	112
O=C(N/N=C/C=C/c1ccc([N+](=O)[O-])cc1)c1cccs1	1	3	1.4	7	108
COc1ccc(S(=O)(=O)N2CC(O)C[C@H]2C(=O)OCC(=O)N2CCCCCC2)cc1 (stereo partly drawn)	1	-4	1.1	13	139*
Cc1ccc(OCCn2cnc3ccccc3c2=O)c([N+](=O)[O-])c1	1	-1	1.9	105	136*
Cc1ccc(CSc2nc3ncccc3[nH]2)cc1	0.2	83*	3.2	135	107
Cc1ccc(C(=O)NC(=S)Nc2cc(-c3nc4ccccc4s3)ccc2C)cc1	1	4	4*	120	115
O=C(O/N=C(\c1ccccc1)c1ccncc1)c1ccccc1F	1.1	-7	0.86	16	104
c1ccc(CSc2ccc(-c3cccnc3)nn2)cc1	0.6	40	2.5	36	134*
O=C(O)Cn1cc(/C=C2\SC(=O)N(c3ccccc3)C2=O)c2ccccc21	0.8	15	1.4	27	108
O=C(OCC(=O)N1CCOCC1)c1ccccc1SCC(=O)N1CCCC1	1.1	-7	1.1	5	101
N/C(=N\OC(=O)c1cccnc1)c1ccccc1Cl	0.6	40	1.6	12	131*
Cc1ccc2nc(NC(=O)c3ccco3)sc2c1	0.1	90*	1.8	84	45
Cc1ccc(Nc2ncccc2C(N)=O)cc1[N+](=O)[O-]	1	-4	1.2	75	141*
Cc1cccc(C)c1NC(=O)Nc1ccc2c(c1)OCO2	1	-1	1.2	29	111
N#C/C(=N\Nc1cccc2ccccc12)c1nnc2n1CCCCC2	0.9	6	1	-8	99
COc1ccc2[nH]c(=O)c(CNc3ccccc3)cc2c1	1	2	1.2	43	129*
COc1ccc(/C=C/C(=O)c2ccc(OC)cc2OC)c(OC)c1	1	3	1.5	8	98
CNC(=S)NNC(=O)c1ccccc1F	1.1	-7	1.2	-16	96
SMILES	FLuc act counter	FLuc inhib CS	NF-kB expr up	APP 5'UTR act	STAT1 activator
CCOc1ccc(OCCN2C(=O)NC(Cc3c[nH]c4ccccc34)C2=O)cc1 (stereo not drawn)	1.1	-6	0.97	4	100
CC1=CCC(COC(=O)Nc2ccccc2)CC1 (stereo not drawn)	0.7	29	3	94	126
COc1cccc(Nc2nc(-c3ccc(O)cc3)cs2)c1	1	0	3.9*	34	120
O=C(O)c1cccc(COc2ccc(CO)cc2Cl)c1	0.2	85*	0.94	x	x
Cc1ccc(CNCC(=O)Nc2ccc(C)cc2Br)cc1	1.1	-5	0.98	7	105
COc1ccc(NC(=O)c2ccccc2-c2ccccc2)c(C)c1	1.1	-5	1.1	-1	92
Cc1ccc(C2CC(C(F)(F)F)n3ncc(C(=O)NCc4ccco4)c3N2)cc1 (stereo not drawn)	1	-2	0.46	1	95
CCOC(=O)c1cnc2ccccc2c1Nc1cccc(C(=O)O)c1	0.1	86*	1.1	-23	100
COc1ccc(C(=O)Nc2cnc3ccccn3c2=O)cc1	0.9	13	2.4	72	140*
COc1ccc(C(=O)Nc2nc3ccc(S(C)(=O)=O)cc3s2)cc1OC	1	4	0.57	9	103
CCOC(=O)C(C(C)=O)c1c(Br)c(O)c(O)c2c(C(=O)c3ccc(C)cc3)coc12 (stereo not drawn)	1.1	-5	4.5*	5	94
COc1cc2c(cc1OC)C(C1C(=O)CC(C)CC1=O)N(C(=O)CCl)CC2 (stereo not drawn)	1	-4	1	-3	99
O=C(COc1ccccc1Cl)NCCc1ccc2c(c1)OCCO2	1	2	1.7	-9	93
Cc1ccc(-c2nc(-c3ccccc3)no2)cc1	0.2	78*	10*	132	148*
Nc1ccc(O)c(-c2nc3ccccc3s2)c1	0.8	21	2.1	22	128
N/C(=N\OC(=O)c1ccco1)c1cccc(Br)c1	0.4	56*	3	137*	127
O=c1c(-c2ccccc2)n[nH]c2ccccc12	0.5	50	3.4*	112	124
Brc1cccc(-c2n[nH]c(-c3ccccc3)n2)c1	0.9	12	3.9*	132	138*
Cc1cc(C(=O)CSc2nnc(N)s2)c(C)n1Cc1ccco1	0.2	80*	4.1*	235*	85
Oc1sc(C=Nc2ccc(F)cc2)c2ccccc12	1	3	2	118	138*
O=C(Nc1ccc(OC(F)F)c(Cl)c1)c1ccccn1	0.5	47	9.4*	139*	146*
CC1CCc2c(sc(NS(=O)(=O)c3ccccc3)c2C(=O)OC(C)C)C1 (stereo not drawn)	1.1	-6	1.1	-21	95
Cc1ccc(S(=O)(=O)N2CCOCC2)cc1NC(=O)COC(=O)CNC(=O)c1ccc(C(C)(C)C)cc1	0.2	81*	1.2	25	99
CC1CCN(S(=O)(=O)c2ccc(NC(=O)Cc3cccs3)cc2)CC1	1.1	-7	0.93	-9	97
O=C(COc1ccccc1F)N/N=C1\CCCc2ccccc21	0.9	15	3	48	139*
SMILES	FLuc act counter	FLuc inhib CS	NF-kB expr up	APP 5'UTR act	STAT1 activator
CN(C)S(=O)(=O)c1cccc(C(=O)NCCc2ccccc2)c1	0.7	28	2.5	156*	134*
CC(C)c1ccc(NC(=S)NCCc2c[nH]c3ccccc23)cc1	1	-3	1	1	89
Cc1ccc(-c2csc(Cc3nc(-c4cc5ccccc5oc4=O)cs3)n2)cc1	1	-4	0.85	28	92
CCc1n[nH]c(=S)n1/N=C/c1cc(OC)cc([N+](=O)[O-])c1O	0.9	12	1.1	15	107
O=S(=O)(c1ccc(Cl)cc1)N1c2ccccc2Oc2nc3ccccc3nc21	1.1	-6	1.1	15	100
CCCC(O)(CCC)C(=O)NN(C(=O)CCl)c1ccccc1	1	-4	7.2*	-1	104
Cc1ccc2nc(-c3ccc(SCC(=O)O)nc3)[nH]c2c1	0.6	43	0.74	13	96
NC1=NC(=Nc2ccc(Br)cc2)c2ccccc21	0.5	53*	1.2	-7	103
